DNMT1 inh = human DNMT1 methyltransferase inhibitors, primary screen, biochemical, molecular beacon, fluorescence, HinP1I cleavage, uHTS; DNA (cytosine-5)-methyltransferase 1 (Homo sapiens), P26358; AID 588458, 2011; inhibition (reported as % activation of signal), % at 10 µM; 360,000 tested, 0.83% active; in the data active = inhibition above about 50%
Rpn11 inh = Rpn11 (PSMD14) deubiquitinase inhibitors, primary screen, biochemical, fluorescence polarization, uHTS; 26S proteasome non-ATPase regulatory subunit 14 (Homo sapiens), O00487; human 26S proteasome, Ub4-pepOG fluorescence polarization; 20S core pre-blocked with epoxomicin; inhibition, % at 20 µM; 360,000 tested, 0.59% active;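 active = inhibition at 20 µM, scaled to each plate's controls, above about 33%, limit read from the data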
Scp-1 inhibitor = Scp-1 phosphatase inhibitors, primary screen, biochemical, colorimetric, uHTS; Recombinant Scp1, phosphopeptide, malachite green phosphate absorbance; Carboxy-terminal domain RNA polymerase II polypeptide A small phosphatase 1 (Homo …; 340,000 tested, 0.88% active; inhibition, % at 20 µM;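 active = inhibition above about 50% at 20 µM, limit read from the data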
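Material: truncated SCP-1 phosphatase (76-261aa) / Buffer or medium: 50 mM Tris acetate pH 5.5, 0.005% Tween-20, 10 mM MgCl2 / Compound dosing: one concentration, 20 µM, with 1.0% DMSO / Incubation: 45 min room-temperature reaction, 5 min colour, 30 min stabiliser / Detection: colorimetric free-phosphate detection, absorbance 630 nm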
LMPTP inh = LMPTP phosphatase inhibitors, primary screen, biochemical, fluorescence intensity, uHTS; 360,000 tested, 0.22% active; inhibition, % at 20 µM; recombinant LMPTP-A, OMFP fluorogenic substrate; AID 651560, 2012;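 active = compounds that cut the enzyme signal by at least half of the control window in the single-dose screen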
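Test system – LMPTP-A phosphatase enzyme · Quantity – 0.625 nM LMPTP-A final · Reagent – OMFP substrate, 400 µM final · Dosing – one test concentration per compound, 20 µM, with 3% DMSO overall · Timing – 50 min enzyme reaction at room temperature, protected from light · Detection – fluorescence intensity · Controls – substrate-only low control, DMSO enzyme-plus-substrate high control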
STEP inh = STEP phosphatase inhibitors, primary screen, biochemical, fluorescence intensity, uHTS. 360,000 tested, 0.25% active. inhibition, % at 20 µM. AID 588621, 2011. recombinant STEP, OMFP fluorogenic substrate. Tyrosine-protein phosphatase non-receptor type 5 (Homo sapiens), P54829;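 active = inhibition at 20 µM, scaled per plate between control wells, above about 37%, limit read from the data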
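material = STEP tyrosine phosphatase | reagent = fluorogenic phosphatase substrate OMFP at 25 µM final | doses = single compound dose of 20 µM, 1% DMSO final | schedule = 20 min reaction, room temperature, in the dark | measured by = fluorescence, 480/540 nm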
Rpn11 confirm = Rpn11 (PSMD14) deubiquitinase inhibitors, confirmation, biochemical, fluorescence polarization, single concentration | 1,900 tested, 29% active | inhibition, % at 20 µM | shares compounds with Rpn11 inh | purified human 26S proteasome, Ub4-pepOG fluorescence polarization; proteasome pretreated with epoxomicin
MMP-2 counter = MMP-2 enzyme inhibition, confirmation, counter-screen for RPN11 inhibitor project, biochemical, fluorescence, single concentration. 1,900 tested, 4% active. recombinant MMP-2, FRET peptide cleavage fluorescence. inhibition, % at 20 µM. shares compounds with Rpn11 inh;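 also: human MMP-2 activated beforehand with APMA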
Target sequence (P08253 whole entry, looked up): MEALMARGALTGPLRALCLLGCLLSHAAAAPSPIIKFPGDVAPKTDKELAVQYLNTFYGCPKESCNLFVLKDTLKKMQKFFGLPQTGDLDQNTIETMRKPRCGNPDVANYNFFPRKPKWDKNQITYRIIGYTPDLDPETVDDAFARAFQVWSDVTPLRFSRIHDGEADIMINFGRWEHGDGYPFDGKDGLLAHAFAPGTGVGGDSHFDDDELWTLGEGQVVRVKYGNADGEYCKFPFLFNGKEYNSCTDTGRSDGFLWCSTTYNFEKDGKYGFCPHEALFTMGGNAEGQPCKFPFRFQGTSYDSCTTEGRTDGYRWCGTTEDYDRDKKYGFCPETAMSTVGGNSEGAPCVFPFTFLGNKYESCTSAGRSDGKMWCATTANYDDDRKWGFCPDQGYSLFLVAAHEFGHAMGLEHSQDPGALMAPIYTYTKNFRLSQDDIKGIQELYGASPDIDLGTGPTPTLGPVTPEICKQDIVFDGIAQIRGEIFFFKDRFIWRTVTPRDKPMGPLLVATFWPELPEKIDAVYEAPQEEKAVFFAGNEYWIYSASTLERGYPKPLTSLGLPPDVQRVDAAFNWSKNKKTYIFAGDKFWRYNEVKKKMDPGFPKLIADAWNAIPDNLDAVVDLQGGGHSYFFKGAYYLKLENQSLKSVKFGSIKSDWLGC
Thrombin FP = bovine thrombin protease inhibition, confirmation, counter-screen for Rpn11 inhibitor project, biochemical, fluorescence polarization, single concentration. shares compounds with Rpn11 inh. bovine thrombin cleavage of Ub4-pepOG. inhibition, % at 20 µM. 1,900 tested, 13% active. AID 602333, 2012;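 active = mean inhibition at least 40% at 20 µM, or signal 3 deviations below plate average, so some actives read negative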
A number is an active result; - = inactive; . = no result given; + = active, no number. Shown are actives, neighbours in structure and some others; about 2% of the full set was active somewhere. Rule as the data show it, unless noted: active = inhibition above about 40%; inactive = the rest.

SMILES	DNMT1 inh	Rpn11 inh	Scp-1 inhibitor	LMPTP inh	STEP inh	Rpn11 confirm	MMP-2 counter	Thrombin FP
O=C(C[C@H]1CC[C@H]2[C@@H](COC[C@@H](O)CN2Cc2cc(F)ccc2F)O1)NCc1ccc(Cl)cc1	.	.	.	-	.	.	.	.
Cn1c(=O)c2cc(NC(=O)CCc3cccnc3)ccc2n1Cc1ccc(F)cc1	-	-	.	-	-	.	.	.
CCOc1ccc2nc(NC3=NC(C)(C)C=C(C)N3)nc(C)c2c1	-	-	-	-	-	.	.	.
O=c1[nH]c(/C=C/c2ccccc2Cl)nc2ccccc12	-	75	-	-	-	-	-	-
C=CC[C@@H](CC(=O)N[C@@H](CO)Cc1ccccc1)C(=O)NC[C@H](OC(=O)[C@@H](CC=C)Cc1ccc(F)cc1)c1ccccc1	-	-	-	-	-	.	.	.
O=C(Nc1nccs1)c1ccc(-c2ccc([N+](=O)[O-])cc2)o1	-	73	-	-	-	-	-	+
COCCNC(=O)CN(CC1CCCO1)C(=O)CCC(=O)Nc1ccccn1 (stereo unspecified)	-	50	-	-	-	-	-	-
C=CCN1C=C/C(=C\C=C(C#N)C#N)c2ccccc21	-	103.1	-	-	-	89.9	-	89.2
S=C(Nc1ccccc1Cl)NC1CCN(Cc2ccccc2)CC1	-	-	-	-	-	.	.	.
CCCCCC/C(C)=C1/SC(=S)NC1=O	-	48	-	-	-	-	-	-
Cc1cccc2sc(N(CCN(C)C)C(=O)C3CCN(S(=O)(=O)c4cccs4)CC3)nc12	-	-	-	-	-	.	.	.
C=C1CCCC2OC(CC3=CC4/C(C)=C/CC(C)CC(/C=C(\C)C(O)C5CC(O)C(O)C(CCC(O)/C=C/C(C)=C/CCC6=NCCC(C3)C64C)O5)OC(=O)CC3OC(C(O)C1)C(O)C3O)CC(O)C2O (stereo unspecified)	-	-	.	-	-	.	.	.
Cc1cccc2cc(CNC3CCCC3)c(Cl)nc12	-	-	-	-	-	.	.	.
Cc1ccc(NC(=O)CSCC(=O)N(C)CC(=O)Nc2ccccc2C(F)(F)F)cc1	-	-	-	-	-	.	.	.
COc1cccc(N2CC(C(=O)Nc3nnc(SCCN4CCOCC4)s3)CC2=O)c1 (stereo unspecified)	-	52	-	-	-	-	-	-
Cc1sc2nc(CSC(C)C(=O)Nc3ccc(C#N)cc3)[nH]c(=O)c2c1C (stereo unspecified)	-	45.5	-	-	-	-	-	-
CCOc1ccc2nc(NC3=NC(c4ccc(OC)cc4)CC(=O)N3)nc(C)c2c1 (stereo unspecified)	-	+	-	57.3	86.0	44.3	-	-
CCC(C)Sc1ccc(-c2nc3cc(C)ccn3c2NC2CCCCC2)cc1 (stereo unspecified)	-	115	-	-	-	-	-	-
COc1ccc(Br)cc1/C=c1\sc2nc(-c3ccco3)nn2c1=O	106	91	88	-	-	-	-	-
O=C(c1ccc(CSc2ccc(Cl)cc2)o1)N1CCOCC1	-	-	.	-	-	.	.	.
CCn1c(O)c(/C=N/N=C2CCCC2)c2ccc(C3=NNC(=O)CC3)cc21	-	40	-	-	-	-	-	-
Brc1ccccc1C1CC(c2ccccc2)=Nc2ccccc2N1 (stereo unspecified)	-	41	-	-	-	-	-	-
CC(C)c1ccc(NC(=O)CN(C)C2=NS(=O)(=O)c3ccccc32)cc1	-	-	.	-	-	.	.	.
NS(=O)(=O)c1ccc(Nc2ccc([N+](=O)[O-])c3nonc23)cc1	-	56	-	-	-	45	-	-
COc1cc(/C=C/c2nc3ccccc3c(=O)[nH]2)ccc1O	-	-	.	-	-	.	.	.
CNc1cc(-c2cccc(C(=O)N3CCOCC3)c2)ncn1	-	-	.	-	-	.	.	.

Compound activity deposited in PubChem BioAssay by Sanford-Burnham Center for Chemical Genomics.
